# Data: PubChem BioAssay AID623875 (Vanderbilt Specialized Chemistry Center, 2012)
# Values joined by “and” are separate entries in the source; they are usually repeats but may differ in a detail not shown here. Equal values may be shown once.
# Target: Metabotropic glutamate receptor 4 (Rattus norvegicus) (UniProt P31423)
# Assay: rat mGlu4 positive allosteric modulators, SAR follow-up, thallium flux, HEK/GIRK cells (AID 623875)
# Conditions: HEK/GIRK rat mGlu4, thallium flux fluorescence, PAM
# Method in brief: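 Assay system: HEK/GIRK/M4 cells stably expressing rat mGlu4 receptor; reagent: glutamate agonist added in thallium-containing buffer; dosing: 10-point concentration-response series, threefold dilution steps; schedule: 1 h dye load, ~2.5 min compound pre-agonist; detection: thallium flux through GIRK channels, FluoZin-2 AM fluorescence; read-out basis: baseline-normalized fluorescence slope 5–15 s post-addition, four-parameter logistic EC50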
# Metabotropic glutamate receptor 4 (Rattus norvegicus), sequence (P31423 whole entry, looked up): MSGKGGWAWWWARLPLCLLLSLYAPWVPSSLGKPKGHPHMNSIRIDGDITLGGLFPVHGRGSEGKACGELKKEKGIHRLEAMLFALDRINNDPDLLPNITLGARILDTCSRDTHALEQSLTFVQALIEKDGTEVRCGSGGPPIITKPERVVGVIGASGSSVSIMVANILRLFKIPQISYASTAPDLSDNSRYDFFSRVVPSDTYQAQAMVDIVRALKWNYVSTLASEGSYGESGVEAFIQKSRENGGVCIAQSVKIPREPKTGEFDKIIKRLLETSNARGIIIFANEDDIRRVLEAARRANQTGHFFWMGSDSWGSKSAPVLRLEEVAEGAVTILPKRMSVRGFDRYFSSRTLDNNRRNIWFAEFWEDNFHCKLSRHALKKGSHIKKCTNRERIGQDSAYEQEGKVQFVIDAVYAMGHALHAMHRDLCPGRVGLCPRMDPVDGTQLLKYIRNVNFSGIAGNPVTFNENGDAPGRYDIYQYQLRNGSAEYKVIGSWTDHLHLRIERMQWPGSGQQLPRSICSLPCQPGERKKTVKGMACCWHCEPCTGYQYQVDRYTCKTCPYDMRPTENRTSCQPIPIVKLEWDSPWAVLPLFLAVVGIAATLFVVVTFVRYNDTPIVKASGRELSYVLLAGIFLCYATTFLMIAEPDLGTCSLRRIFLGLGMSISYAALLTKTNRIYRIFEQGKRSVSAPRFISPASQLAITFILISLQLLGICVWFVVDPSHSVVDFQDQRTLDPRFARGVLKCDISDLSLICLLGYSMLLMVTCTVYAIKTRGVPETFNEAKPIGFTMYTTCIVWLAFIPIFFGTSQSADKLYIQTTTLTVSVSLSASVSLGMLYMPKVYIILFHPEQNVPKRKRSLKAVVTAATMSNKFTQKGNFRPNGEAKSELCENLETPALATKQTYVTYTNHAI
row,SMILES,EC50
1,O=C(Nc1cccc(Cl)c1)c1ccccn1,330 nM
2,Clc1cccc(Nc2ncnc3cccnc23)c1,2580 nM
3,CC(C)N(C(=O)c1ccccn1)c1cccc(Cl)c1,10300 nM
4,COc1cc2nc(-c3ccccn3)[nH]c2cc1Cl,6330 nM
5,Clc1ccc2nc(-c3ccccn3)[nH]c2c1,1020 nM
6,O=C(Nc1ccc2c(c1)C(=O)NC2=O)c1ccccn1,2120 nM
7,FC(F)Oc1cccc(Nc2noc3cccnc23)c1,110 nM and 130 nM
8,Clc1cccc(Nc2noc3cccnc23)c1,70 nM and 80 nM
9,O=C(Nc1ccc2cn[nH]c2c1)c1ccccn1,980 nM
10,COc1cc(Nc2noc3cccnc23)ccc1Cl,1190 nM
11,Fc1cccc(Nc2noc3cccnc23)c1,530 nM
